Jurkat NFkB inh: inhibitors of the PMA/ionomycin-induced NF-kB reporter in Jurkat cells; hit rate 0.53% among 330,000; inhibition, % at 4 µM; PMA/ionomycin-induced NF-kB luciferase reporter, luminescence; AID 435003; in the data active = inhibition above about 50%
Hep lipid drop: hepatic lipid droplet formation modulation. AML12 mouse hepatocytes, oleate lipid droplets, BODIPY imaging. inhibition, % at 6.5 µM. hit rate 0.4% among 240,000. AID 1656;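 active = lipid droplet intensity inhibited by at least 50%, with more than 500 cells counted; inconclusive = wells with under 300 cells, treated as cytotoxic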
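Material – mouse AML12 hepatocyte cell line, fixed after treatment · Compound dosing – one dose, 6.5 µM compound · Times – compound with oleate, overnight · Measured by – Image-based BODIPY and DAPI two-channel analysis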
697 NFkB inh: inhibitors of the PMA/ionomycin-induced NF-kB reporter in 697 B cells | 697 B-cell NF-kB luciferase reporter, 16 h | inhibition, % at 4 µM | hit rate 0.33% among 330,000; in the data active = inhibition above about 35%
TAG inh: reduces triacylglycerol accumulation in H9c2 cells; inhibition, % at 12.5 µM; Nile Red lipid (TAG) fluorescence; cells loaded with 200 µM oleic acid; AID 651582; hit rate 0.66% among 230,000;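 active = pattern-corrected inhibition of lipid staining of at least 50% with the nuclear-stain viability signal not falling by more than 50%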;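 also: 0% = DMSO wells and 100% = triacsin C control wells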
Gli-Sufu block: Gli-Sufu pathway antagonism | hit rate 0.74% among 340,000 | inhibition, % at 5 µM | Sufu-KO-LIGHT fibroblasts, Gli luciferase reporter luminescence;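 active = inhibition above about 55%, limit read from the data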;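 also: 0% = DMSO-treated cells and 100% = wells with medium but no cells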
iPSC survival up: enhancers of human iPSC single-cell survival; hiPSC single-cell survival, ATPlite luminescence; 100% = ROCK inhibitor wells, 0% = DMSO; hit rate 0.044% among 360,000; AID 602274; survival enhancement, % at 20 µM; in the data active = survival enhancement above about 18%;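 also: cells exposed to compounds for 16 hours before the ATP read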
Jurkat NFkB conf: inhibitors of the PMA/ionomycin-induced NF-kB reporter in Jurkat cells, retest. shares compounds with Jurkat NFkB inh. Jurkat NF-kB luciferase, 16 h. inhibition, % at 4 µM. hit rate 27% among 2,700. AID 435020;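 active = inhibition reaching about 45% at 4 µM in either replicate, limit read from the data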;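 also: plate controls were PMA/ionomycin stimulated DMSO wells for no effect and unstimulated DMSO wells for full effect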
An asterisk follows results filed as active; ? = inconclusive; . = not tested or not shown. Shown are actives, neighbours in structure and some others; about 1.8% of the full set was active somewhere.

SMILES	Jurkat NFkB inh	Hep lipid drop	697 NFkB inh	TAG inh	Gli-Sufu block	iPSC survival up	Jurkat NFkB conf
COc1ccc(C(=O)NCc2nnc(SCC(=O)Nc3ccccc3OC)n2C)cc1	0	0	18	3	2	-1	.
CCOC(=O)c1cnc(-n2nc(C)cc2C)nc1NC	-15	.	-23	0	-22	2	.
COc1ccccc1C(=O)NNC(=O)C(=O)NC1CCCCC1	-1	16	13	.	18	0	.
Cc1snc2sc(C(=O)c3ccc(Br)cc3)c(N)c12	-129	8	-148	-4	-59	-1	.
COc1ccc(NC(=O)CCN(c2ccc(OC)cc2)S(=O)(=O)c2ccc(C)c(C)c2)cc1	.	.	.	-7	15	-2	.
CCc1cc2cc(C(=O)Nc3ccccc3F)sc2s1	-218	2	2	.	-66	-1	-104
CN(C)CCCn1cnc2c(c1=N)C(c1ccccc1)c1ccc3ccccc3c1O2 (stereo unspecified)	87*	-8	2	.	12	0	24
CCCCC(=O)NC(c1ccccc1)c1ccc2cccnc2c1O (stereo unspecified)	42	-9	-10	83	-26	0	.
Cc1cnc(NC(=O)Cc2ccc(C)c(C)c2)s1	-9	22	-15	.	22	0	.
Cn1nccc1C(=O)NC1CCCc2c1cnn2-c1cc(F)cc(F)c1 (stereo unspecified)	-8	6	-39	.	22	-1	.
C(=N\Nc1nncc2ccccc12)/c1ccccc1	-51	14	-71	0	-60	-1	.
CCOC(=O)C1CCN(S(=O)(=O)c2c(Cl)ccc3nonc23)CC1	72*	1	-2	83	.	0	40
CCOCC(=O)Nc1c(C(=O)Nc2ccc3c(c2)OCCO3)oc2ccccc12	-193	11	-117	9	-139	-1	-92
COc1ccc(C(=O)Nc2ncccc2C)cc1S(=O)(=O)N1CCCc2ccccc21	-7	.	21	5	-13	0	.
Cc1ccc(S(=O)(=O)N(C)CC(=O)Oc2ccc(-c3nnco3)cc2)cc1	-3	.	9	3	-1	0	.
NC(=S)n1[nH]c(-c2ccc([N+](=O)[O-])cc2)c(N=Nc2ccccc2[N+](=O)[O-])c1=O	.	-29	.	-1	2	-1	.
O=C(/C=C/c1ccc(O)c(O)c1)OCCc1ccccc1	55*	.	-71	17	50	-3	4
CN1C(C(=O)Nc2cccc(O)c2)=CC(c2cccs2)=NS1(=O)=O	3	-40	2	10	0	-2	.
COC(=O)c1ccc(NC(=O)C2CC3CCC2C3)cc1 (stereo unspecified)	-67	.	-39	-1	-44	-1	.
CCN=c1scc(-c2ccc(F)cc2)n1/N=C/c1ccccn1	-92	-9	-167	-42	-13	-1	.
COc1ccc(-c2csc(NC(=O)c3ccccc3F)n2)cc1	1	2	-2	-11	-6	-1	.
Cc1cc(OC(=O)c2cc(Cl)ccc2Cl)c([N+](=O)[O-])c(=O)[nH]1	13	7	14	11	-1	0	.
CN(C)c1ccc(C(=O)OCC(=O)c2cccs2)cc1	-151	-1	-80	-3	-96	-2	-87
O=C(c1c(Cl)nc2sccn12)N1CCN(c2cccc(Cl)c2)CC1	61*	.	-4	.	-2	-2	47
CCN(CC(=O)Nc1ccc(Cl)c(S(=O)(=O)N(C)C)c1)CC(=O)NC(C)C	-26	1	-13	12	7	0	.
SMILES	Jurkat NFkB inh	Hep lipid drop	697 NFkB inh	TAG inh	Gli-Sufu block	iPSC survival up	Jurkat NFkB conf
O=C(Nc1ccc(C2SCCS2)cc1)c1ccccc1	-150	9	-216	-8	-98	-1	-110
COc1ccc(C(=O)N(Cc2ccccc2)Cc2cc3cc4c(cc3[nH]c2=O)OCCO4)cc1	55*	.	-32	.	-4	0	12
CC1=C(C#N)C(c2cn(-c3ccccc3)nc2-c2cccs2)C(C#N)=C(C)N1	53*	.	-30	.	42	2	-8
CC(=O)O/N=C(\N)c1ccc(-c2csnn2)cc1	-44	4	-67	-6	-16	0	.
N#Cc1cc2c(nc1SCc1nc3ccccc3[nH]1)CCC2	-169	.	-131	.	.	.	-56
COc1cc(NC(=O)Cc2nn(C)c(=O)c3ccccc23)cc(OC)c1	12	-6	-17	-36	24	1	.
CCOc1ccc(CCNC(=O)COC(=O)c2ccccc2O)cc1OCC	14	42	0	30	3	0	.
CCOC(=O)c1sc(N)c(C(=O)Nc2ccccc2OC)c1C	71*	-3	-29	-7	0	0	18
CCOc1ccc(/C=N/n2c(C3CCCCC3)n[nH]c2=S)cc1	-4	-5	-16	.	-2	0	.
Cc1ccnc2c1ccc1c(C)ccnc12	76*	.	-27	-37	91*	-1	75*
COc1cc2c(cc1NC(=O)CSc1ccc(C)cc1)oc1ccccc12	-1	.	4	.	-2	-1	.
CSc1nc2cc(C)nn2c(-c2ccccc2)c1C#N	-3	-4	-11	10	-10	-1	.
COc1ccc(C)cc1NC(=O)CSc1ccc(-c2sc(C)nc2C)nn1	51*	25	-33	.	23	0	10
N/C(=N/OC(=O)c1cccc([N+](=O)[O-])c1)c1cccc([N+](=O)[O-])c1	-48	-1	-18	-5	-17	-1	.
NC(=O)c1c(NC(=O)c2ccccc2C(=O)O)sc2c1CCCC2	18	4	0	-2	4	0	.
O=C(NCCc1ccccc1)c1ccc2c(c1)OCCO2	54*	12	22	2	34	-1	70*
O=C(c1ccco1)N1CCN(Cc2cc(=O)c(OCc3ccc([N+](=O)[O-])cc3)co2)CC1	15	.	-6	2	-6	0	.
O=C(c1cc(-c2ccc(Cl)cc2Cl)on1)N1CCCCCC1	-162	8	-180	.	.	0	-132
CC#CC(=O)N1CCC(n2nccc2NC(=O)c2ccc3c(c2)OCO3)CC1	74*	0	9	38	14	0	36
CCOC(=O)c1ccc(NC(=O)N2CCc3ccccc32)cc1	-157	8	-92	.	-55	-1	-93
COc1ccc(CCC(=O)Nc2ccc(S(=O)(=O)N3CCOCC3)cc2)cc1OC	.	.	.	4	.	-1	.

Source: PubChem (Sanford-Burnham Center for Chemical Genomics)
